Sampled rows, rich in hits. Any-hit rate of the full collection: about 1.8%.
hiPSC survival – hiPSC single-cell survival enhancement; ATPlite luminescence; 100% = ROCK inhibitor wells, 0% = DMSO; 0.044% of 360,000 active; survival enhancement, % at 20 µM; in the data active means survival enhancement above about 18%;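 further: cells exposed to compounds for 16 hours before the ATP read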
Jurkat NFkB inh – inhibitors of the PMA/ionomycin-induced NF-kB reporter in Jurkat cells; inhibition, % at 4 µM; PMA/ionomycin-induced NF-kB luciferase reporter, luminescence; 0.53% of 330,000 active; AID 435003; in the data active means inhibition above about 50%
697 NFkB inh – lowers PMA/ionomycin-induced NF-kB signal in 697 B cells. 697 B-cell NF-kB luciferase reporter, 16 h. inhibition, % at 4 µM. AID 435022. 0.33% of 330,000 active; in the data active means inhibition above about 35%
H9c2 TAG inh – reduces triacylglycerol accumulation in H9c2 cells; Nile Red lipid (TAG) fluorescence; cells loaded with 200 µM oleic acid; inhibition, % at 12.5 µM; 0.66% of 230,000 active; AID 651582;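 active means pattern-corrected inhibition of lipid staining of at least 50% with the nuclear-stain viability signal not falling by more than 50%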;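 further: 0% = DMSO wells and 100% = triacsin C control wells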
Gli-Sufu block – Gli-Sufu pathway antagonism; AID 588413; Sufu-KO-LIGHT fibroblasts, Gli luciferase reporter luminescence; 0.74% of 340,000 active; inhibition, % at 5 µM;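 active means inhibition above about 55%, limit read from the data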;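 further: 0% = DMSO-treated cells and 100% = wells with medium but no cells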
Hep lipid drop – hepatic lipid droplet formation modulation; AML12 mouse hepatocytes, oleate lipid droplets, BODIPY imaging; inhibition, % at 6.5 µM; 0.4% of 240,000 active;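 active means lipid droplet intensity inhibited by at least 50%, with more than 500 cells counted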
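Material – AML12 mouse liver cells · Also added – oleate loading, 100 µM · Compound dosing – 6.5 µM single-point dosing · Times – overnight treatment with compound plus oleate · Measured by – fluorescence imaging, 20x objective, two fields per well · Read-out – percent inhibition of filter-corrected integrated lipid droplet intensity per well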
Hep lipid conf – hepatic lipid droplet formation inhibition, confirmed; shares compounds with Hep lipid drop; AID 463183; inhibition, % at 5.2 µM; AML12 mouse hepatocytes, BODIPY lipid droplet imaging; droplets induced with 100 µM oleic acid; 65% of 870 active;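 active means inhibition of lipid droplet metric at least 50%, with more than 300 cells in each of four replicates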;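 further: plate controls were DMSO with oleic acid for no effect and 5 µM Triacsin-C for full effect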
AML12 tox img – AML12 hepatocyte cytotoxicity (counter-screen) | AML12 mouse hepatocytes, DAPI nuclear morphology cytotoxicity imaging; stronger effect = higher value; cells fed 100 µM oleate overnight | 3% of 870 active | z-score at 5 µM | AID 463200 | shares compounds with Hep lipid drop; in the data active means z-score above about 6.3;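 further: compound exposure lasted overnight at 37 °C before fixation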
AML12 tox ATP – confirmation of cytotoxicity in AML12 mouse hepatocytes | 530 tested, under 10 active | cytotoxicity, % at 50 µM | shares compounds with Hep lipid drop | AID 463219 | AML12 mouse hepatocyte viability, ATP luminescence; cells loaded with 100 µM oleic acid;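 active means cytotoxicity above 50% in each of four replicates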;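 further: compound exposure lasted overnight at 37 °C before the ATP read; 0% = DMSO-treated cells and 100% = wells with no cells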
Jurkat NFkB conf – inhibitors of the PMA/ionomycin-induced NF-kB reporter in Jurkat cells, retest. Jurkat NF-kB luciferase, 16 h. inhibition, % at 4 µM. shares compounds with Jurkat NFkB inh. 27% of 2,700 active. AID 435020;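 active means inhibition reaching about 45% at 4 µM in either replicate, limit read from the data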;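 further: plate controls were PMA/ionomycin stimulated DMSO wells for no effect and unstimulated DMSO wells for full effect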
TAG conf – confirmation of triacylglycerol accumulation inhibitors | 71% of 990 active | H9c2 lipid accumulation, Nile Red fluorescence; cells loaded with 200 µM oleic acid | shares compounds with H9c2 TAG inh | inhibition, % at 12.5 µM;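 active means mean inhibition across replicates of 40% or more; inactive means mean inhibition below 40%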;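 further: plate controls were DMSO only wells for no effect and Triacsin C treated wells for full effect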
An asterisk follows results filed as active; · = not tested or not shown.

SMILES | hiPSC survival | Jurkat NFkB inh | 697 NFkB inh | H9c2 TAG inh | Gli-Sufu block | Hep lipid drop | Hep lipid conf | AML12 tox img | AML12 tox ATP | TAG conf | others
NS(=O)(=O)c1ccc(CCNC(=O)CNC(=O)c2ccccc2F)cc1 | 2 | -13 | 6 | · | -24 | 4 | · | · | · | ·
COc1cc(Cn2c(-c3nonc3N)nc3ccccc32)ccc1C | -2 | 62* | 6 | 66* | 4 | -9 | · | · | · | 62* | Jurkat NFkB conf=46
Clc1ccc2nc(-c3ccc(Br)s3)cn2c1 | -3 | -179 | -151 | 2 | -126 | 2 | · | · | · | · | Jurkat NFkB conf=-100
CCOc1ccc2nc(-c3ccccc3)nc(SCC(=O)Nc3ncc(C)s3)c2c1 | -2 | 7 | 11 | 83* | 6 | 101* | 107* | 0.12 | 7 | 81*
CCNC(=O)NC(=O)C(C)OC(=O)[C@H](C)NS(=O)(=O)c1c(C)c(C)cc(C)c1C (stereo partly specified) | 0 | -1 | 19 | 1 | -1 | 11 | · | · | · | ·
COc1cc(C2CC(=O)Oc3cc4c(cc32)OCO4)cc(OC)c1OC (stereo unspecified) | 2 | · | -5 | 0 | -9 | · | · | · | · | ·
CCOc1ccc(CCNC(=O)Cn2c(-c3nonc3N)nc3ccccc32)cc1OCC | 2 | 13 | -2 | 57* | 12 | 75* | 101* | 0.99 | 25 | 36
CCOc1ccccc1N1CCN(CC(=O)Nc2ccccc2C(=O)NC2CC2)CC1 | -1 | 5 | 12 | 5 | 2 | · | · | · | · | ·
CCc1nn2c(N3CCOCC3)cc(C)nc2c1-c1ccc(F)cc1 | -1 | -11 | -24 | 70* | -4 | 88* | 110* | 0.76 | 2 | 64*
O=C(CCN1C(=O)/C(=C/c2ccccc2Cl)SC1=S)NC1C=CS(=O)(=O)C1 (stereo unspecified) | 0 | 6 | -19 | · | -9 | -3 | · | · | · | ·
CN(C)CCCN(C(=O)c1ccc(S(=O)(=O)N(C)C2CCCCC2)cc1)c1nc2ccc(Br)cc2s1 | 0 | 5 | -10 | 8 | 26 | -6 | · | · | · | ·
CCC(=O)N1Cc2cc(C(=O)N(C)C)nc(-c3cccc(-c4cncnc4)c3)c2[C@@H]1CCO | -1 | · | · | · | · | · | · | · | · | ·
CCOc1ccccc1NC(=O)C1CCN(C(=O)NCc2ccccc2)CC1 | 2 | -6 | -5 | 63* | 2 | 130* | 110* | -0.4 | 6 | 47*
COCCCn1c(SCC(=O)Nc2ccc(NC(=O)c3ccco3)c(OC)c2)nc2ccccc2c1=O | 0 | 16 | 5 | 62* | 2 | 104* | 104* | -0.47 | 7 | 38
CCOC(=O)[C@@H]1[C@H]2COc3ccc(Br)cc3[C@@H]2N2C(=O)N(c3ccc(C(F)(F)F)cc3)C(=O)[C@@]12C | 0 | 1 | 4 | 52* | -1 | 52* | 76* | -0.14 | 5 | 69*
CN1CCN(c2ccc(NC(=O)c3ccc(-c4ccccc4F)o3)cc2)CC1 | 3 | -170 | -125 | 16 | -51 | · | · | · | · | · | Jurkat NFkB conf=-87
COc1ccc2c(c1)c(CC(=O)Nc1ccc(C)cc1)c(C)n2C(=O)c1ccc(Cl)cc1 | 7 | 5 | -23 | 61* | 3 | 80* | 106* | 0.051 | 30 | 50*
COc1ccc(C(=O)NNC(=S)Nc2ccccc2)cc1 | 0 | -173 | -152 | -4 | -9 | -1 | · | · | · | · | Jurkat NFkB conf=-116
COc1ccc(C(C(=O)NC(C)(C)C)N(CC2CCCO2)C(=O)CCC(=O)Nc2cc(C)on2)cc1 (stereo unspecified) | 1 | -4 | -5 | 50* | 9 | 58* | 90* | -0.95 | 0 | 32
c1ccc(-c2nc(N3CCOCC3)cc(N3CCOCC3)n2)cc1 | -1 | -4 | 3 | 51* | 3 | 67* | 92* | -0.2 | 25 | 54*
O=C1C(NS(=O)(=O)c2cccs2)=C(N2CCN(c3cccc(C(F)(F)F)c3)CC2)C(=O)c2ccccc21 | 3 | -8 | -2 | 60* | -2 | 52* | 113* | -0.37 | 12 | 78*
Cc1ccc(/C=C2\CCC3=C2OC(N)=C(C#N)C3c2ccc(C)cc2)cc1 (stereo unspecified) | 6 | -17 | -9 | -30 | -11 | · | · | · | · | ·
CCOc1ccc(CCNC(=O)CCc2nc(-c3ccc(OC)cc3)no2)cc1OCC | -1 | 9 | 6 | 52* | 44 | 69* | 108* | -0.28 | 11 | 39
CCOc1ccc(CCNC(=O)CN2CCN(Cc3ccccc3C)C2=O)cc1OCC | 1 | 8 | 5 | 60* | -1 | 83* | 107* | -0.059 | 12 | 54*
Cc1cccc(C)c1OCc1cc(C(=O)N(C)Cc2nc3ccccc3[nH]2)no1 | 0 | -3 | 5 | 10 | 10 | 11 | · | · | · | ·
SMILES | hiPSC survival | Jurkat NFkB inh | 697 NFkB inh | H9c2 TAG inh | Gli-Sufu block | Hep lipid drop | Hep lipid conf | AML12 tox img | AML12 tox ATP | TAG conf | others
Cc1ccc(C(=O)CC2(O)C(=O)N(CCc3ccccc3)c3ccc(Br)cc32)o1 (stereo unspecified) | 2 | 5 | 15 | 51* | -5 | 53* | 83* | -0.62 | 4 | 24
COc1ccccc1/C=C/C(=O)NCC(=O)N/N=C/c1cc(Br)ccc1OC | 0 | -22 | 13 | 54* | 0 | 73* | 106* | -1.1 | 18 | 40
CCN1CCN(Cc2ccc(NC(=O)c3cc(NC(=O)c4ccc5n[nH]nc5c4)cc(OC)c3)cc2C(F)(F)F)CC1 | -3 | 0 | -4 | 4 | 26 | -4 | · | · | · | ·
O=C(O)c1ccc(-c2noc(-c3cccc(Cl)c3)n2)cc1 | -1 | -23 | -117 | 6 | -19 | · | · | · | · | ·
CCOc1ccccc1NC(=O)CCC(=O)Nc1ccccc1OCC | 1 | -4 | -14 | 59* | -5 | 60* | 94* | -0.26 | 12 | 49*
N#CC(C#N)=c1ccc2c(c1)N1C(c3ccccc3)=CC(c3ccccc3)C3CCCCC31N=2 (stereo unspecified) | -1 | 8 | 3 | 89* | 3 | 65* | 50 | -1.1 | · | 119*
O=C(Nc1ccc(OC(F)(F)F)cc1)c1ccc2ccccc2n1 | 0 | 10 | -31 | -12 | -1 | 9 | · | · | · | ·
Cc1ccc(/C=N/Nc2cc(C)nc(N3CCOCC3)n2)cc1 | 0 | 4 | -6 | -5 | 1 | -1 | · | · | · | ·

Bioassay records as filed in PubChem.
